# EWS-Fli block: inhibitors of EWS/Fli oncoprotein transcriptional activity; A673 NR0B1-luciferase reporter, viability-normalised; inhibition, % at 12.6 µM; actives 0.67% (n = 350,000);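 active means mean inhibition of at least 50% after viability correction, with every replicate also passing that limit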;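 further: firefly luciferase signal divided by Alamar Blue viability fluorescence both relative to DMSO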
# Shn3 inh set2: reduces Shn3 3'UTR luciferase signal in osteoblasts; Clone20 osteoblast Shn3 3'UTR firefly luciferase, 24 h; inhibition, % at 12.5 µM; actives 0.52% (n = 360,000); AID 588674;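 active means mean inhibition of at least 75% with every replicate also reaching 75%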;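 further: 0% = median of neutral control wells and 100% = pilot-screen positive control compound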
# aSyn UTR inh: MLPCN primary screen, SNCA 5' untranslated region; AID 1813; inhibition, % (tested at 7.5 µM); actives 0.82% (n = 300,000); alpha-synuclein 5'UTR reporter, inhibitor activity; in the data active means inhibition above about 60%;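 further: H4 neuroglioblastoma cells stably carrying SNCA 5'UTR luciferase fusion; 0% = DMSO wells and 100% = positive control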
# FN deposit inh: fibronectin deposition inhibition; AH1F fibroblasts, Alexa488-fibronectin deposition fluorescence, overnight; inhibition, % at 12.6 µM; actives 0.086% (n = 350,000); AID 743247;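 active means mean inhibition across replicates of 30% or more, regardless of how many single replicates reach that level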;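 further: positive control wells lacked labelled fibronectin entirely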
#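 Material – AH1F fibroblast monolayer, labelled fibronectin deposition · Reagent – labelled fibronectin 24 nM · Timing – 1 h adhesion, overnight exposure · Measured by – fluorescence at 485 nm excitation, 525 nm emission · Read-out – inhibition of fibronectin deposition signal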
# EBV LMP1 NFkB: Epstein-Barr LMP1 NF-kappaB reporter inhibition | LMP1-induced NF-kappaB luciferase reporter cells, luminescence | inhibition, % at 12.5 µM | actives 0.69% (n = 350,000); in the data active means inhibition above about 41%;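 further: 0% = neutral control wells and 100% = reference inhibitor control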
# PAX8 inh HTS: PAX8 transcriptional activity inhibition | RMG-I TPO-luciferase reporter, SteadyGlo, 24 h | inhibition, % at 12.6 µM | actives 1.2% (n = 360,000) | AID 652154;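 active means mean replicate inhibition at least 60% with every replicate also reaching 60%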;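 further: luciferase light reporting Pax8 driven TPO promoter activity; plate controls were median of neutral control wells for no effect and mitoxantrone controls for full effect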
# * = called active by the depositor; x = no result shown. Shown are actives, neighbours in structure and some others; about 2.1% of the full set was active somewhere.
SMILES,EWS-Fli block,Shn3 inh set2,aSyn UTR inh,FN deposit inh,EBV LMP1 NFkB,PAX8 inh HTS
COc1ccc(C(=O)NC(=S)Nc2cccc(S(=O)(=O)N3CCOCC3)c2)cc1,29.3,14.0,25.1,3.0,-4.9,14.1
C[C@@H](NC(=O)[C@@H]1[C@@H](CO)[C@@H]2Cn3c(cccc3=O)[C@@H]2N1CC1CCCC1)c1ccccc1,21.7,x,x,-1.6,x,x
CCCC(=O)NC(NC(=S)Nc1ccc(S(N)(=O)=O)cc1)C(Cl)(Cl)Cl (stereo unspecified),x,10.1,-18.6,x,0.3,x
Fc1cccc(CSc2ccc(-c3ccco3)nn2)c1,x,-31.2,-176.2,-7.1,-23.2,-106.9
COC(=O)c1cc(OC)c(OC)cc1NC(=S)Nc1cccc(Cl)c1,x,2.1,18.9,x,6.5,x
CCCNC(=O)N[C@@H]1CC[C@H](CC(=O)NC2CCCCC2)O[C@@H]1CO,-1.1,x,x,-7.1,x,-7.1
Cc1ccc(-n2nc3c(N4CCC(C(=O)NCCc5cccs5)CC4)nnc(C)c3c2C)cc1,x,53.2,90.3*,14.5,-9.1,71.4*
C[C@@H]1CN([C@@H](C)CO)C(=O)c2cccc(NC(=O)Nc3ccc(F)cc3)c2O[C@H]1CN(C)C(=O)NC1CCCCC1,-0.4,x,x,x,x,5.9
COc1ccc(Nc2oc(COc3cccc(C)c3)nc2C#N)cc1,x,-30.9,29.5,2.3,-0.9,-140.2
O=C(/C(=C/c1ccc(Cl)cc1)c1nc2ccccc2[nH]1)c1cccs1,x,87.9*,-177.7,x,3.5,x
Cn1c(CCN2CCN(c3ccccn3)CC2)nc2cc(NC(=O)COc3ccccc3)ccc21,x,4.7,-4.9,-2.7,13.5,66.3*
CCOc1cc(CNc2ccc3c(c2)OCCO3)cc(Br)c1OCC,x,64.0,97.4*,x,28.1,x
CC(C)COC(=O)N(C)C[C@H]1OCc2ccccc2-c2c(n(C)c3ccccc23)C(=O)N([C@@H](C)CO)C[C@@H]1C,-10.5,x,x,-2.9,x,10.5
COc1ccc2c3c(n(C)c2c1)[C@H](CO)N(Cc1cc(F)ccc1F)CC31CN(C(C)=O)C1,10.6,x,x,x,x,-10.6
C[C@H](CO)N1C[C@H](C)[C@@H](CN(C)Cc2cccc(F)c2)OCc2ccccc2-c2ccccc2C1=O,3.6,x,x,3.7,x,-9.8
COc1ccc(NC(=O)Nc2ccc3c(c2)C(=O)N([C@H](C)CO)C[C@@H](C)[C@@H](CN(C)C(=O)Cc2ccccc2)OCCCC[C@H](C)O3)cc1,-0.7,x,x,x,x,98.9*
COC(=O)C(=O)C1CCc2c(Cl)cc(OC)c(OC)c2C1=O (stereo unspecified),-70.3,-1.5,x,-19.5,86.8*,31.8
COc1cc2ccccc2cc1C(=O)Nc1sc2c(c1C(N)=O)CCN(C(C)C)C2,17.3,5.2,102.4*,5.7,-17.7,x
N#CC1C(=O)c2ccccc2C1c1ccccc1 (stereo unspecified),33.7,71.3,x,37.9*,-3.1,32.2
CCCNC(=O)Nc1ccc2c(c1)C(=O)N(C)[C@H]1CC[C@H](CC(=O)OC)O[C@@H]1CO2,x,x,x,5.8,x,0.3
CCCn1nc(C(=O)Nc2nc(-c3ccccn3)cs2)c2ccccc2c1=O,11.1,60.2,x,0.8,26.8,73.8*
CCN(CC)C1Oc2cc3c(cc2C(c2cc(OC)c(O)c(OC)c2)C1C)OCO3 (stereo unspecified),2.8,-37.2,x,x,-1.9,1.5
CCC(=O)Nc1ccc2c(c1)OC[C@@H](C)N(C(=O)c1cccnc1)C[C@H](C)[C@H](OC)CN(C)C2=O,-12.9,x,x,-1.1,x,6.4
Nc1nc(CCl)nc(Nc2cccc3ccccc23)n1,40.4,0.6,-17.6,1.2,x,122.9*
COc1ccc(CN(C)C[C@H]2OCCCC[C@H](C)Oc3ccc(NC(=O)Nc4ccccc4)cc3C(=O)N([C@H](C)CO)C[C@H]2C)cc1,64.8*,x,x,-11.2,x,7.4
